The values that follow come from ChEMBL document CHEMBL5653631, “A Potent and Selective ULK1 Inhibitor Suppresses Autophagy and Sensitizes Cancer Cells to Nutrient Stress” (iScience, 2018).

Test [1] addresses T1, Tyrosine-protein kinase Mer (Homo sapiens) (UniProt Q12866).
T1 sequence (whole entry): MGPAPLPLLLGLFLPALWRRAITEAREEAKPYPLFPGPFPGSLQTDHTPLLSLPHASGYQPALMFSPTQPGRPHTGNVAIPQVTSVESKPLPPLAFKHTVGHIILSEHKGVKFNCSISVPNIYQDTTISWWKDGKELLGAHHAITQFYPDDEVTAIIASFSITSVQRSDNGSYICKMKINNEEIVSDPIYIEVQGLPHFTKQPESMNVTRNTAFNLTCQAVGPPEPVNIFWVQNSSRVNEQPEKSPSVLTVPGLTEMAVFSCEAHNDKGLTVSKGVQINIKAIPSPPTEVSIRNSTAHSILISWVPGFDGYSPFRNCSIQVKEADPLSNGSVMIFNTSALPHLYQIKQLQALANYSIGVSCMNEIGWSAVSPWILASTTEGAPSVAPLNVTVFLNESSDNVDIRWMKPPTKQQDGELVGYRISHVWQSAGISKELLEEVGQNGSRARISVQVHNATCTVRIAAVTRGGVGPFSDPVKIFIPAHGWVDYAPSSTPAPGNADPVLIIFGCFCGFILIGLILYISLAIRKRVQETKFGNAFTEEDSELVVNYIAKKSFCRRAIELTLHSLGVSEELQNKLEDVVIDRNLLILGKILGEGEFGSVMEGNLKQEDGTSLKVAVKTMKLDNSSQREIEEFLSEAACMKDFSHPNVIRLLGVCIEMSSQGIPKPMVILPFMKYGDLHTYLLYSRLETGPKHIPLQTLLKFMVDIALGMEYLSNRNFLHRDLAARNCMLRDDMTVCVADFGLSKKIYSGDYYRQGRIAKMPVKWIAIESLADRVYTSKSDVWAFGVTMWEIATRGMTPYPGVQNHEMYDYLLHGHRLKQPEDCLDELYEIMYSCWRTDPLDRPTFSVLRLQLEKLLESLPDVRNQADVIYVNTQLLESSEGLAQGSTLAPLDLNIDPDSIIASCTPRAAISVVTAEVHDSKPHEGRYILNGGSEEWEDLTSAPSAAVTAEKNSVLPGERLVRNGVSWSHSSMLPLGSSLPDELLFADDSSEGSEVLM
Description: Inhibition of human recombinant MER at 15 nM in presence of ATP by radiometric assay relative to control.

Test [2] deals with Cyclin-dependent kinase 7 (Homo sapiens) (UniProt P50613). As to the kind of experiment: Inhibition of human recombinant CDK7 at 15 nM in presence of ATP by radiometric assay relative to control.
Sequence of Cyclin-dependent kinase 7 (Homo sapiens) (P50613 whole entry): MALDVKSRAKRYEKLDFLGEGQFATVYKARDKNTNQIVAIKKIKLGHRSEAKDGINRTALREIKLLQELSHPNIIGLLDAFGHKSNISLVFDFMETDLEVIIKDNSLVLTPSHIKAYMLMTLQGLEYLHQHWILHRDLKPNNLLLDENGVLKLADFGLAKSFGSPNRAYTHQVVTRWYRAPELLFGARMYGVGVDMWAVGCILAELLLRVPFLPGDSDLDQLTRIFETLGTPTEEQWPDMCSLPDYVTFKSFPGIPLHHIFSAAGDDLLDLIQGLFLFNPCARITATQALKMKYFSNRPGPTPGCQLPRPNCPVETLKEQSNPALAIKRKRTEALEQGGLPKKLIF
Test [3] addresses Fibroblast growth factor receptor 2 (Homo sapiens) (UniProt P21802). Description: Inhibition of human recombinant FGFR2 at 15 nM in presence of ATP by radiometric assay relative to control.
Test [4] concerns the target Serine/threonine-protein kinase PLK2 (Homo sapiens) (UniProt Q9NYY3). As to the kind of experiment: Inhibition of human recombinant PLK2 at 40 nM related to control ULK1.
The target in test [5] is T2, G protein-coupled receptor kinase 3 (Homo sapiens) (UniProt P35626).
T2 sequence (whole entry): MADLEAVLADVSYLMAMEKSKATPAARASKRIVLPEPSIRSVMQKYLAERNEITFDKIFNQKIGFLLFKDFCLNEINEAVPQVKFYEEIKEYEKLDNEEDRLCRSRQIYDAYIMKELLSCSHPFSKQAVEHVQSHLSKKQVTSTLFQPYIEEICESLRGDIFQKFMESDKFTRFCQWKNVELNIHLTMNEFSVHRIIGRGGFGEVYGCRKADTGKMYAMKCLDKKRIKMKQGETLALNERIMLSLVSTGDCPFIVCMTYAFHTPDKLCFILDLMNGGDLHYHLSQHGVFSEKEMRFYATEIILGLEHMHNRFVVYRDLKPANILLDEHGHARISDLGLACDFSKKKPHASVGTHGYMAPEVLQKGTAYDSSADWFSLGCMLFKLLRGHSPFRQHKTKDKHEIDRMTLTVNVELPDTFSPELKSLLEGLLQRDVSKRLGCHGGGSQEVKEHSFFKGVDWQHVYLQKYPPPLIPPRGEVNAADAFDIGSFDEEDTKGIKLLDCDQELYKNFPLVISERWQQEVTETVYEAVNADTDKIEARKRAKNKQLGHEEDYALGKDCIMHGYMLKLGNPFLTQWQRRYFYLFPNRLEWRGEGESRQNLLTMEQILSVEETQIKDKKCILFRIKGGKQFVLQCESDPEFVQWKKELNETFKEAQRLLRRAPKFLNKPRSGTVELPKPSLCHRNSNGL
Description: Inhibition of human recombinant BARK2 at 40 nM related to control ULK1. Summed up: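 Radiometric activity assays in a panel of 327 human recombinant kinases, each run in duplicate at one inhibitor concentration. Activity remaining is expressed as percent of vehicle control, and percent inhibition is calculated as 100% minus percent activity remaining.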

In test [6] the target is Serine/threonine-protein kinase 33 (Homo sapiens) (UniProt Q9BYT3). Description: Inhibition of human recombinant STK33 at 500 nM in presence of ATP by radiometric assay relative to control.
Sequence of Serine/threonine-protein kinase 33 (Homo sapiens) (Q9BYT3 whole entry, looked up): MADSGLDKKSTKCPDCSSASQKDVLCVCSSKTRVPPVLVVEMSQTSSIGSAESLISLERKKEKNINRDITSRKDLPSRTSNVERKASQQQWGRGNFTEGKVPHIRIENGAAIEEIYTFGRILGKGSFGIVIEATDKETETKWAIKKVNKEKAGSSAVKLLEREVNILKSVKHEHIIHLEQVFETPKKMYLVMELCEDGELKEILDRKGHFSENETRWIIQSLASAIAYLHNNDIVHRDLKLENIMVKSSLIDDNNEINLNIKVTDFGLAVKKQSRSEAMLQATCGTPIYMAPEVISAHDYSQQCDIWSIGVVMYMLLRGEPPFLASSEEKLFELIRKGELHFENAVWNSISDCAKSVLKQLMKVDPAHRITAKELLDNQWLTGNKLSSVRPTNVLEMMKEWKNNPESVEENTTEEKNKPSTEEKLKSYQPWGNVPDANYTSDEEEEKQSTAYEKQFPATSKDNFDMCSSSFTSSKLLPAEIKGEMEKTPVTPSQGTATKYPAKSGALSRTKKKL
Test [7] has as its target T3, Serine/threonine-protein kinase 3 (Homo sapiens) (UniProt Q13188).
T3 sequence (whole entry): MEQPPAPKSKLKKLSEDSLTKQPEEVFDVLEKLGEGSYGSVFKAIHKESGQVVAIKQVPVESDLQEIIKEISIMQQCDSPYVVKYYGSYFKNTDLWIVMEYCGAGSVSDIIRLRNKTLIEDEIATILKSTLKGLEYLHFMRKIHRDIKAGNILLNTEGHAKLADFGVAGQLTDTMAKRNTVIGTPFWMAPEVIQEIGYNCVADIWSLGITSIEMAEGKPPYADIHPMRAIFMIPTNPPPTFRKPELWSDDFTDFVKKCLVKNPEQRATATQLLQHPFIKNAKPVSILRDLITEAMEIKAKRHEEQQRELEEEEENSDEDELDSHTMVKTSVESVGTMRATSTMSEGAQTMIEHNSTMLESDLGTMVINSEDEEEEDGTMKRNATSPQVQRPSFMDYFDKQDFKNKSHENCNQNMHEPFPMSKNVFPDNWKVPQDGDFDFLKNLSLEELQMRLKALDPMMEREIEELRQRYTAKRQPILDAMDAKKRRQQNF
Description: Inhibition of human recombinant MST2 at 500 nM in presence of ATP by radiometric assay relative to control.

Sequence of Serine/threonine-protein kinase PLK2 (Homo sapiens) (Q9NYY3 whole entry, looked up): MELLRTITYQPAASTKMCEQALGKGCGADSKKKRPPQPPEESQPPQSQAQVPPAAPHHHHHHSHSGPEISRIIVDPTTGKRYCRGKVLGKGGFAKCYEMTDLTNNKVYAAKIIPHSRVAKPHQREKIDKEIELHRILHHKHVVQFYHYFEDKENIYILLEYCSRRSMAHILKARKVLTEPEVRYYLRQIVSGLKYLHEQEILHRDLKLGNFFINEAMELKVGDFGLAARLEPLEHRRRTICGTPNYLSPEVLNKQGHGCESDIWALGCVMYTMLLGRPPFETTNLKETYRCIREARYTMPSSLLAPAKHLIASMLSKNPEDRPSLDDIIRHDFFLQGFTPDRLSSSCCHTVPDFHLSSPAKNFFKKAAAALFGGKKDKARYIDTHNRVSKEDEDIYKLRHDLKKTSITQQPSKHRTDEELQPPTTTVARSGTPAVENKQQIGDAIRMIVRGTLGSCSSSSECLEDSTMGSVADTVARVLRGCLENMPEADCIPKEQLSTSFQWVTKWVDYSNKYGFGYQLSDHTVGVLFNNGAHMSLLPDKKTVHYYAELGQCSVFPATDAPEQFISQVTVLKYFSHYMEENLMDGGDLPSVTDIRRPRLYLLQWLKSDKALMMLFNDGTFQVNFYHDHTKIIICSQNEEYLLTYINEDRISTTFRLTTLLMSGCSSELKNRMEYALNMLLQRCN
Sequence of Fibroblast growth factor receptor 2 (Homo sapiens) (P21802 22-821 limits assumed): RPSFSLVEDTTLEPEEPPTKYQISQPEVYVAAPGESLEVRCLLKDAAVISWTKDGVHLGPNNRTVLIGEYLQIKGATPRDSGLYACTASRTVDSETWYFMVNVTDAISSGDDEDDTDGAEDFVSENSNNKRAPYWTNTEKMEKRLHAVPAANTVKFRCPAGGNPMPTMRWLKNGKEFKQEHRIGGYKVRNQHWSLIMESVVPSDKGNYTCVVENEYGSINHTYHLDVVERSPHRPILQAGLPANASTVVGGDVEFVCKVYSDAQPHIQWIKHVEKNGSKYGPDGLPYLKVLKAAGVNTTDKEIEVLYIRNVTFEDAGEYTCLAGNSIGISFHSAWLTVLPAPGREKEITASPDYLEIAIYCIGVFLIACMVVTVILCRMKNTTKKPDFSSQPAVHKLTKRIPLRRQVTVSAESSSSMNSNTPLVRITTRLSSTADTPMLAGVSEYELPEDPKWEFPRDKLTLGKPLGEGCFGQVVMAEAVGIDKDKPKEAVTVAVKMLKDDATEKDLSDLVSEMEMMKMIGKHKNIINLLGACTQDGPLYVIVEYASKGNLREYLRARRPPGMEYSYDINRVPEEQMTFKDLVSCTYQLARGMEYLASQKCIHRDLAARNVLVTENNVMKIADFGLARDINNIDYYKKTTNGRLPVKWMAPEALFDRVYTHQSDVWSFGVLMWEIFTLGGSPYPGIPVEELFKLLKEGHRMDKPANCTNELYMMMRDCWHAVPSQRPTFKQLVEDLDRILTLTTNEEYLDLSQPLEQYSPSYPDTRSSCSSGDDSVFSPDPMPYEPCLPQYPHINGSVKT

For `CC(C)[C@H](NC(=O)c1cc(-c2cnn3cc(-c4ccc(OCCN5CCCCC5)cc4)cnc23)cs1)C(F)(F)F`, the inhibition amounted to 34% in test [1], 16% in test [2] and 0% in test [3].

Turning to `O=C(N[C@@H](C1CC1)C(F)(F)F)c1cc(-c2cnn3cc(-c4ccc(F)cc4)cnc23)cs1`, the fold change (FC) worked out at 0.04 in test [4] and 0.1 in test [5].

Take `CNC(=O)c1ccccc1Oc1nc(Nc2cc(OC)c(OC)c(OC)c2)ncc1Br`: the values for the inhibition in test [6] and in test [7] were 4% and 0%, respectively.
